Experimental data collected from several papers.
Compare with care: the assays were run in different laboratories.
Target: Serine/threonine-protein kinase 32A (STK32A, Homo sapiens, UniProt Q8WU08)

| Structure (SMILES) | test | setting | remaining binding [%] |
| --- | --- | --- | --- |
| O=C(NCCCN1CCOCC1)c1ccc(Nc2nccc(-c3cc4ccccc4s3)n2)cc1 | binding, competition with immobilised ligand | 1 µM | 100 |
| COc1cnc(Nc2cccc(S(N)(=O)=O)c2)nc1N1CCN(c2ccccc2)CC1 | binding, competition with immobilised ligand | 1 µM | 94 |
| NS(=O)(=O)c1cc(NC(=O)Cc2ccccc2)ccc1Oc1cccc(Cl)c1 | cell-free assay, competition with immobilised ligand | 1 µM | 100 |
| O=C(c1ccc(Nc2ncc(Cl)c(-c3cc4ccccc4s3)n2)cc1)N1CCC(N2CCCC2)CC1 | binding, competition with immobilised ligand | 1 µM | 68 |
| C[C@@H]1CCN(c2nccc(-c3cnn4ncccc34)n2)C1 | binding | 1 µM | 71 |
| CCC(=O)N[C@H]1CC[C@@H](C(=O)N(C)c2ccc(-c3nc4ccccc4o3)cc2)C1 | cell-free assay, competition with immobilised ligand | 1 µM | 98 |
| COc1cnc(Nc2cccc(S(N)(=O)=O)c2)nc1N1CCN(c2ccccc2)C(=O)C1 | binding, competition with immobilised ligand | 1 µM | 98 |
| C[C@@H](c1ccc(-n2cnc3c(N)ncnc32)cc1)N1CCc2nn(C)c(Cc3ccccc3)c2C1=O | binding, competition with immobilised ligand | 0.1 µM | 94 |
| F[C@@H]1CCN(c2nccc(-c3cnn4ncccc34)n2)C1 | binding | 1 µM | 100 |
| CCCOc1ccc([C@@H]2[C@@H](C(=O)O)[C@H](c3ccc4c(c3)OCO4)CN2CC(=O)Nc2c(CC)cccc2CC)cc1 | cell-free assay, competition with immobilised ligand | 1 µM | 85 |
| N[C@@H]1CCN(c2nccc(-c3cnn4ncccc34)n2)C1 | binding | 1 µM | 98 |
| N#CC1(c2ccccn2)CCN(Cc2cc(C(=O)N3CCCC3)c(=O)n3ccccc23)CC1 | cell-free assay, competition with immobilised ligand | 1 µM | 98 |
| COc1ccnn2ncc(-c3ccnc(N(C)C)n3)c12 | binding | 1 µM | 74 |
| Nc1ncc2c(n1)-c1c([nH]c3ccc(C#CC4CC4)cc13)CCCC2 | binding, competition with immobilised ligand | 1 µM | 80 |
| CN(C)c1nccc(-c2cnn3ncccc23)n1 | binding | 1 µM | 81 |
| CCN1CCN(Cc2ccc(C(=O)Nc3ccc(C)c(Oc4ccc5c(c4)CC(=O)N5)c3)cc2C(F)(F)F)CC1 | binding, competition with immobilised ligand | 1 µM | 100 |
| CN(C(=O)c1ccccc1)c1cc(N(C)c2ccc3c(c2)CCc2ccc(C(=O)NCCN4CCOCC4)cc2C3=O)ccc1F | cell-free assay, competition with immobilised ligand | 1 µM | 68 |
| O=C(NCC1CCOCC1)c1n[nH]cc1NC(=O)c1c(F)cccc1F | binding, competition with immobilised ligand | 1 µM | 88 |
| N#Cc1ccc(Nc2ccc3[nH]c(=O)[nH]c3c2)c(Cl)c1 | binding, competition with immobilised ligand | 1 µM | 81 |
| CN(CCCC(F)(F)F)c1nccc(-c2cnn3ncccc23)n1 | binding | 1 µM | 100 |
| CN([C@@H]1CCc2c(CC(=O)O)c3cc(S(C)(=O)=O)ccc3n2C1)S(=O)(=O)c1ccc(F)cc1 | cell-free assay, competition with immobilised ligand | 1 µM | 100 |
| O=C(c1ccc(Nc2nccc(-c3cc4ccccc4s3)n2)cc1)N1CCC(N2CCCC2)CC1 | binding, competition with immobilised ligand | 1 µM | 100 |
